Converted amounts (≈) assume the structure as drawn.
What was measured:
[1] = Immunomodulatory activity in MNC assessed as suppression of phagocytosis activity after 30 mins by luminol-enhanced chemiluminescence assay; assay type: functional
Procedure, shortened: (§1)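 Luminol-enhanced chemiluminescence was run on neutrophils (1 × 10^7) or monocytes (1 × 10^6) in HBSS with Ca/Mg. Cells were preincubated 30 min with compound (3.1–50 µg/mL), then zymosan (20 mg/mL stock) and luminol (7 × 10^-5 M stock) were added, to 0.2 mL final. HBSS alone served as control. Fifty luminometer scans were taken at 30 s intervals, with readings expressed relative to untreated control.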

[2] = tested on: PBMC; test: Immunomodulatory activity in human PBMC assessed as phytohemagglutinin-stimulated IL2 release at 0.5 to 16 ug/mL after 18 hrs by ELISA; assay type: functional
Procedure, shortened: (§2)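 Donor PBMCs were Ficoll-isolated and cultured in RPMI-1640 with 10% AB human serum, at 10^5 cells/well, with or without PHA 1.25 µg/mL. Compounds were tested at 16, 4, 1 and 0.5 µg/mL for 18 h at 37 °C in 5% CO2. Supernatants were cleared by 1000g centrifugation at 4 °C. IL-2, IL-4 and IFN-γ were measured by ELISA kit.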

[3] = tested on: PBMC; test: Immunomodulatory activity in human PBMC assessed as inhibition of phytohemagglutinin-stimulated IFN-gamma release at 0.5 ug/mL after 18 hrs by ELISA; assay type: functional; procedure, shortened: as §2
[4] = tested on: PBMC; test: Immunomodulatory activity in human PBMC assessed as inhibition of phytohemagglutinin-induced T-cell proliferation at 12.5 ug/mL after 72 hrs by [3H]thymidine incorporation assay; assay type: functional
Procedure, shortened: (§3)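 PBMCs were isolated from heparinized venous blood of a healthy adult donor by Ficoll–Hypaque gradient. Cells at 5 × 10^5 cells/mL were stimulated with PHA 5 µg/mL, with compounds at 3.1–100 µg/mL final, in triplicate. Incubation was 72 h at 37 °C in 5% CO2, then a 0.5 µCi/well [3H]thymidine pulse for 18 h further. Incorporation was counted by liquid scintillation as mean CPM.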

[5] = tested on: PBMC; test: Immunomodulatory activity in human PBMC assessed as inhibition of phytohemagglutinin-stimulated IL2 release at 0.5 ug/mL after 18 hrs by ELISA; assay type: functional; procedure, shortened: as §2
[6] = tested on: PBMC; test: Immunomodulatory activity in human PBMC assessed as inhibition of phytohemagglutinin-stimulated IL4 release at 1 ug/mL after 18 hrs; assay type: functional; procedure, shortened: as §2
[7] = tested on: Neutrophil; test: Immunomodulatory activity in polymorphoneutrophils assessed as inhibition of fMLP-induced cellular chemotaxis at 2.5 to 25 ug/mL after 1 hr using hematoxylin staining by light microscopy; assay type: functional
Procedure, shortened: (§4)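 PMN chemotaxis was measured in a modified Boyden chamber. fMLP (10^-8 M) was placed in the lower well, separated by a cellulose filter (2 µm pores). 5 × 10^4 cells in HBSS with Ca/Mg went in the upper well, with compounds at 2.5, 5 or 25 µg/mL, in duplicate. The DMSO:HBSS (1:1) buffer served as control. After 60 min at 37 °C in CO2, cells in the filter were hematoxylin-stained and migration distance was measured in five random fields.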

[8] = tested on: PBMC; test: Immunomodulatory activity in human PBMC assessed as phytohemagglutinin-stimulated IL4 release at 0.5 to 16 ug/mL after 18 hrs by ELISA; assay type: functional; procedure, shortened: as §2
[9] = tested on: PBMC; test: Immunomodulatory activity in human PBMC assessed as inhibition of phytohemagglutinin-stimulated IFN-gamma release after 18 hrs by ELISA; assay type: functional, cell-based; procedure, shortened: as §2
[10] = tested on: PBMC; test: Immunomodulatory activity in human PBMC assessed as phytohemagglutinin-stimulated IFN-gamma release at 0.5 to 16 ug/mL after 18 hrs by ELISA; assay type: functional; procedure, shortened: as §2
[11] = Cytotoxicity against MNC at 3.1 to 50 ug/mL
[12] = tested on: PBMC; test: Immunomodulatory activity in human PBMC assessed as inhibition of phytohemagglutinin-stimulated IL4 release after 18 hrs by ELISA; assay type: functional, cell-based; procedure, shortened: as §2
[13] = Cytotoxicity against MDBK cells at 50 ug/mL after 72 hrs by MTT assay; assay type: cell-based, Bos taurus; conditions: cattle
Procedure, shortened: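 MDBK adherent cells at 2 × 10^5 cells/mL were exposed to serial compound dilutions (0.195–50 µg/mL), with viability examined after 72 h. MTT (2 mg/mL) was added for 2–3 h at 37 °C. Cells were washed with PBS and the formazan dissolved in DMSO, with 15 min agitation at 37 °C. Absorbance was read at 540 nm, and viability was taken as the OD ratio to control.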

[14] = tested on: Neutrophil; test: Immunomodulatory activity in polymorphoneutrophils assessed as suppression of phagocytosis activity at 3.1 ug/mL after 30 mins by luminol-enhanced chemiluminescence assay
[15] = tested on: PBMC; test: cells; conditions: Homo sapiens
[16] = Immunomodulatory activity in MNC assessed as suppression of phagocytosis activity at 3.1 ug/mL after 30 mins by luminol-enhanced chemiluminescence assay
[17] = Cytotoxicity against polymorphoneutrophils at 3.1 to 50 ug/mL; assay type: cell-based; conditions: neutrophil
[18] = tested on: PBMC; test: Immunomodulatory activity in human PBMC assessed as inhibition of phytohemagglutinin-stimulated IL2 release after 18 hrs by ELISA; assay type: functional, cell-based; procedure, shortened: as §2
[19] = tested on: Neutrophil; test: Immunomodulatory activity in polymorphoneutrophils assessed as suppression of phagocytosis activity 30 mins by luminol-enhanced chemiluminescence assay; assay type: functional, cell-based; procedure, shortened: as §1
[20] = tested on: Neutrophil; test: Immunomodulatory activity in polymorphoneutrophils assessed as inhibition of fMLP-induced cellular chemotaxis at 5 ug/mL pre-incubated 1 hr before fMLP challenge measured after 1 hr using hematoxylin staining by light microscopy; assay type: functional; procedure, shortened: as §4
[21] = tested on: Neutrophil; test: Immunomodulatory activity in polymorphoneutrophils assessed as inhibition of fMLP-induced cellular chemotaxis at 2.5 ug/mL pre-incubated 1 hr before fMLP challenge measured after 1 hr using hematoxylin staining by light microscopy; assay type: functional; procedure, shortened: as §4
[22] = tested on: Neutrophil; test: Immunomodulatory activity in polymorphoneutrophils assessed as inhibition of fMLP-induced cellular chemotaxis at 25 ug/mL after 1 hr using hematoxylin staining by light microscopy; assay type: functional; procedure, shortened: as §4
[23] = Immunomodulatory activity in MNC assessed as inhibition of reactive oxygen species release at 25 ug/mL after 30 mins by luminol-enhanced chemiluminescence assay; assay type: functional; set-up: scale not given: the % may be the effect or the level left; procedure, shortened: as §1
[24] = tested on: PBMC; test: Immunomodulatory activity in human PBMC assessed as inhibition of phytohemagglutinin-induced T-cell proliferation at 3.1 ug/mL after 72 hrs by [3H]thymidine incorporation assay; assay type: functional; procedure, shortened: as §3
[25] = tested on: PBMC; test: Immunomodulatory activity in human PBMC assessed as inhibition of phytohemagglutinin-induced T-cell proliferation at 6.125 ug/mL after 72 hrs by [3H]thymidine incorporation assay; assay type: functional; procedure, shortened: as §3
[26] = Immunomodulatory activity in MNC assessed as stimulation of reactive oxygen species release at 3.1 ug/mL after 30 mins by luminol-enhanced chemiluminescence assay; assay type: functional; procedure, shortened: as §1
[27] = Immunomodulatory activity in MNC assessed as inhibition of reactive oxygen species release at 50 ug/mL after 30 mins by luminol-enhanced chemiluminescence assay; assay type: functional; set-up: scale not given: the % may be the effect or the level left; procedure, shortened: as §1

| Structure (SMILES) | Activity [1] | Activity [2] [pg/mL] | inhibition at 12.5 µg/mL [4] [%] | inhibition (INH) [7] [%] | Activity [8] [pg/mL] | inhibition [9] | Activity [10] [pg/mL] | Activity [11] | inhibition [12] | Activity [13] | IC50 [15] [mg/L] | Activity [17] | inhibition [18] | Activity [19] | further results |
| --- | --- | --- | --- | --- | --- | --- | --- | --- | --- | --- | --- | --- | --- | --- | --- |
| CC(C)=CCc1c(O)c(CC=C(C)C)c2oc3c(O)cc(O)cc3c(=O)c2c1O [STAUDTIIXANTHONE A] | Dose-dependent effect | 528.5 | 94.3 | 27 | 120.5 | Dose-dependent effect | 4033.7 | Non-toxic | Dose-dependent effect | Non-toxic | 6.2 (≈ 15.6 µM) | Non-toxic | Dose-dependent effect | Dose-dependent effect | inhibition at 0.5 µg/mL [3]: 62.5%; inhibition at 0.5 µg/mL [5]: 68.2%; inhibition at 1 µg/mL [6]: 88.1%; Activity [14]: 73%; Activity [16]: 73% |
| CC(C)=CCc1c2c(c(O)c3c(=O)c4cc(O)cc(O)c4oc13)C=CC(C)(C)O2 [STAUDTIIXANTHONE B] | Dose-dependent effect | 528.5 | 97.1 | 27 | 120.5 | Dose-dependent effect | 4033.7 | Non-toxic | Dose-dependent effect | Non-toxic | 6.4 (≈ 16.2 µM) | Non-toxic | Dose-dependent effect | Dose-dependent effect |  |
| CC(C)=CCc1c2c(c3oc4c(O)cc(O)cc4c(=O)c3c1O)C=CC(C)(C)O2 [STAUDTIIXANTHONE C] | Dose-dependent effect | 528.5 |  | 27 | 120.5 | Dose-dependent effect | 4033.7 | Non-toxic | Dose-dependent effect | Non-toxic | 12.7 (≈ 32.2 µM) | Non-toxic | Dose-dependent effect | Dose-dependent effect | inhibition at 5 µg/mL [20]: 42.2%; inhibition at 2.5 µg/mL [21]: 36.4%; inhibition at 25 µg/mL [22]: 46% |
| COc1cc2oc3c4c(cc(O)c3c(=O)c2c2c1OC(C)(C)CC2)OC(C)(C)CC4 [STAUDTIIXANTHONE D] | Dose-dependent effect | 528.5 |  | 27 | 120.5 |  | 4033.7 | Non-toxic |  | Non-toxic | 3.7 (≈ 9.01 µM) | Non-toxic |  | Dose-dependent effect | Activity [23]: 59%; inhibition at 3.1 µg/mL [24]: 44.9%; inhibition at 6.125 µg/mL [25]: 70.4%; Activity [26]: 24%; Activity [27]: 70% |

From ChEMBL document CHEMBL1153469, “Antimicrobial and immunomodulatory properties of prenylated xanthones from twigs of Garcinia staudtii” (Bioorg Med Chem, 2009)
